Source: ChEMBL document CHEMBL4229508, “Nitric oxide donor-based FFA1 agonists: Design, synthesis and biological evaluation as potential anti-diabetic and anti-thrombotic agents” (Bioorg Med Chem, 2018)

Assays:
[1] = biological target: Free fatty acid receptor 1 (Homo sapiens, UniProt O14842); test: Agonist activity at human FFA1 receptor expressed in CHO cells assessed as increase in intracellular calcium levels measured for 90 secs by Fluo 4-AM dye based FLIPR assay; assay type: functional, cell-based
Method in brief: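 CHO cells stably expressing human FFA1 were seeded at 15 K cells/well and grown 12 h at 37 °C, 5% CO2, then washed with HBSS. Ca2+ flux after compound addition was read on FLIPR for 90 s. Activity = [(A−B)/(C−B)]×100, with B = vehicle and C = 10 µM γ-linolenic acid.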

Platelet [2] = test: Antiplatelet activity in rabbit platelet rich plasma assessed as inhibition of ADP-induced platelet aggregation at 0.1 mM preincubated for 5 mins followed by ADP addition measured up to 5 mins in presence of NO scavenger carboxy-PTIO; assay type: functional; settings: Oryctolagus cuniculus
Method in brief: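 Run as the rabbit PRP turbidimetric assay: compound at 0.1 mM, 5 min preincubation at 37 °C, ADP 10 µM, maximal light transmission recorded within 5 min. Carboxy-PTIO (20 µM) was also incubated with the drug-platelet suspension. Inhibition % is relative to vehicle. Mean ± SD of three independent experiments.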

Platelet [3] = test: Antiplatelet activity in rabbit platelet rich plasma assessed as inhibition of ADP-induced platelet aggregation at 0.1 mM preincubated for 5 mins followed by ADP addition measured up to 5 mins; assay type: functional; settings: Oryctolagus cuniculus
Method in brief: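 Rabbit blood was spun at 500 rpm for 10 min to give PRP, and then at 3000 rpm for 10 min to give PPP. PRP was preincubated in duplicate with compound (0.1 mM), vehicle or ticlopidine for 5 min at 37 °C. Aggregation was induced with ADP (10 µM), and light transmission at maximal aggregation was recorded within 5 min. Inhibition % = (A−B)/A×100 versus vehicle. Three independent experiments, mean ± SD.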

Mus musculus = test: Antidiabetic activity in ICR mouse assessed as reduction in plasma glucose AUC (0 to 90 mins) at 20 mg/kg, po dosed 30 mins prior to glucose challenge by OGTT relative to control; assay type: functional; design: scale not given: the % may be the effect or the level left
Method in brief: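 Male ICR mice, fasted 12 h, randomized into groups (n = 6). Compound was given orally at 20 mg/kg in 0.5% methylcellulose 30 min before an oral glucose load (3 g/kg). Blood glucose was read by test strips at −30, 0, 15, 30, 60 and 90 min. AUC0–90min was calculated; mean ± SD.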

Free fatty acid receptor 1, sequence (O14842 whole entry): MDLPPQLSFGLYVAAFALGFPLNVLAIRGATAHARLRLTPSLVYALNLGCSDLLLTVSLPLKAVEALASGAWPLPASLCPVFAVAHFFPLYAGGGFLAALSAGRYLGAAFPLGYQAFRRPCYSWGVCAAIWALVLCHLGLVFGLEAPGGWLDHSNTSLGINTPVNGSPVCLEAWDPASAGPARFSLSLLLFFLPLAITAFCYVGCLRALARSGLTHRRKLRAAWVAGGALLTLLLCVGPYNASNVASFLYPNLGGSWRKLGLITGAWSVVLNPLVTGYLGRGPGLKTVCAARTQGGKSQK

Row | EC50 [1] [nM] | SMILES | inhibition at 100 µM (Platelet [2]) [%] | inhibition at 100 µM (Platelet [3]) [%] | Activity (Mus musculus) [%]
1 | 93.7 | Cc1cc(OCCCCO[N+](=O)[O-])cc(C)c1-c1cccc(COc2ccc(OCC(=O)O)c(F)c2)c1 | 1.15 | 11.1 | –
2 | – | Cc1cc(OCCCS(C)(=O)=O)cc(C)c1-c1cccc(COc2ccc3c(c2)OC[C@H]3CC(=O)O)c1 | – | – | 32.3
3 | 61.5 | Cc1cc(OCCCO[N+](=O)[O-])cc(C)c1-c1cccc(COc2ccc(OCC(=O)O)c(F)c2)c1 | 1.05 | 10.8 | 41.6
4 | 76.4 | Cc1cc(OCCO[N+](=O)[O-])cc(C)c1-c1cccc(COc2ccc(OCC(=O)O)c(F)c2)c1 | 1.34 | 8.28 | –
5 | 54.2 | COc1cc(C)c(-c2cccc(COc3ccc(OCC(=O)O)c(F)c3)c2)c(C)c1 | – | – | –
